Results: ChEMBL document CHEMBL4350998, “Design, synthesis, and structure-activity relationship studies of l-amino alcohol derivatives as broad-spectrum antifungal agents” (Eur J Med Chem, 2019)

How the values were obtained:
[1] = test system: Candida albicans; experiment: Antifungal activity against Candida albicans ATCC SC5314 assessed as inhibition of visible microbial growth by NCCLS protocol based method; assay type: functional
How it was run: (§1)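 Compounds dissolved in DMSO and serially diluted into growth medium. MIC was read as the lowest concentration that inhibited visible fungal growth.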

[2] = test system: Aspergillus fumigatus; experiment: Antifungal activity against Aspergillus fumigatus CGMCC 3.7795 assessed as inhibition of visible microbial growth by NCCLS protocol based method; assay type: functional; how it was run: as §1
[3] = test system: Candida tropicalis; experiment: Antifungal activity against Candida tropicalis CGMCC 2.3739 assessed as inhibition of visible microbial growth by NCCLS protocol based method; assay type: functional; how it was run: as §1
[4] = test system: Candida albicans; experiment: Antifungal activity against Candida albicans CPCC 400523 assessed as inhibition of visible microbial growth by NCCLS protocol based method; assay type: functional
[5] = test system: Cryptococcus neoformans; experiment: Antifungal activity against Cryptococcus neoformans CGMCC 2.3161 assessed as inhibition of visible microbial growth by NCCLS protocol based method; assay type: functional; how it was run: as §1
[6] = Cytotoxicity in human A549 cells assessed as reduction in cell viability at 0.40 uM/L incubated for 24 hrs by MTT assay relative to control; assay type: cell-based; conditions: read-out: INH
How it was run: (§2)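 A549 cells were seeded at 3000 cells/well and preincubated for 16 h at 37 °C, 5% CO2. Medium was then replaced with fresh medium holding compound (DMSO stock diluted to final 0.08, 0.4, 2.0, 10 or 50 μM/L). Exposure lasted 24 h at 37 °C, 5% CO2, followed by MTT for 4 h and absorbance at 490 nm. Results are given as % inhibition.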

[7] = Cytotoxicity in human A549 cells assessed as reduction in cell viability at 50 uM/L incubated for 24 hrs by MTT assay relative to control; assay type: cell-based; conditions: read-out: INH; how it was run: as §2
[8] = test system: Candida albicans; experiment: Antifungal activity against fluconazole-resistant Candida albicans Strain 17# assessed as inhibition of visible microbial growth by NCCLS protocol based method; assay type: functional
How it was run: (§3)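 Broth dilution MIC against clinical fluconazole-resistant C. albicans isolates from AIDS patients. Compounds dissolved in DMSO and serially diluted into growth medium. MIC was taken as the lowest concentration that inhibits visible fungal growth. Fluconazole and itraconazole served as positive controls.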

[9] = Cytotoxicity in human A549 cells assessed as reduction in cell viability at 10 uM/L incubated for 24 hrs by MTT assay relative to control; assay type: cell-based; conditions: read-out: INH; how it was run: as §2
[10] = Stability in human plasma assessed as parent compound remaining at 100 uM after 120 mins LC/MS/MS analysis relative to control; assay type: ADME, cell-free; conditions: read-out: Stability
How it was run: (§4)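 Thawed human plasma was cleared at 4000 rpm and spiked from a 100 μM dosing solution to a final 2 μM, in duplicate, at 37 °C. Propantheline served as positive control. Sampling at 0, 10, 30, 60 and 120 min into ACN/MeOH stop solution with tolbutamide and labetalol internal standards. After centrifugation, supernatant was diluted with water and run by LC/MS/MS. % remaining was taken from the analyte/IS peak-area ratio, with no standard curve.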

[11] = Cytotoxicity in human A549 cells assessed as reduction in cell viability at 2 uM/L incubated for 24 hrs by MTT assay relative to control; assay type: cell-based; conditions: read-out: INH; how it was run: as §2
[12] = Cytotoxicity in human A549 cells assessed as reduction in cell viability at 0.08 uM/L incubated for 24 hrs by MTT assay relative to control; assay type: cell-based; conditions: read-out: INH; how it was run: as §2
[13] = Stability in human plasma assessed as parent compound remaining at 100 uM after 60 mins LC/MS/MS analysis relative to control; assay type: ADME, cell-free; conditions: read-out: Stability; how it was run: as §4
[14] = test system: Candida albicans; experiment: Antifungal activity against fluconazole-resistant Candida albicans Strain CaR assessed as inhibition of visible microbial growth by NCCLS protocol based method; assay type: functional; how it was run: as §3

SMILES | MIC [1] | MIC [2] | MIC [3] | MIC [4] | MIC [5] | cytotoxicity at 24 h, 0.4 µM [6] | cytotoxicity at 24 h, 50 µM [7] | MIC [8] | cytotoxicity at 24 h, 10 µM [9] | remaining at 2 h, 100 µM [10] | cytotoxicity at 24 h, 2 µM [11] | cytotoxicity at 24 h, 0.08 µM [12] | remaining at 1 h, 100 µM [13] | MIC [14]
C[C@@H](Cn1ccnc1)NC(=O)c1ccc(-c2ccccc2)cc1 | 0.5 µg/mL | 1 µg/mL | 0.25 µg/mL | 4 µg/mL | > 64 µg/mL |  |  |  |  |  |  |  |  | 
CC[C@H](C)[C@@H](Cn1ccnc1)NC(=O)c1ccc(-c2ccccc2)c(C)c1 | > 16 µg/mL | > 64 µg/mL | 2 µg/mL | > 16 µg/mL | > 64 µg/mL |  |  |  |  |  |  |  |  | 
CC[C@H](C)[C@@H](Cn1cncn1)NC(=O)c1ccc(-c2ccccc2)cc1F | 0.125 µg/mL | 2 µg/mL | 0.25 µg/mL | 0.25 µg/mL | > 64 µg/mL |  |  |  |  |  |  |  |  | 
CC[C@H](C)[C@@H](Cn1ccnc1)NC(=O)c1ccc(-c2ccccc2)cc1OC | 0.25 µg/mL | > 64 µg/mL | 0.125 µg/mL | 1 µg/mL | > 64 µg/mL |  |  |  |  |  |  |  |  | 
CC[C@H](C)[C@@H](Cn1ccnc1)NC(=O)c1ccc(-c2ccccc2)cc1Cl | 0.06 µg/mL | > 64 µg/mL | 0.125 µg/mL | 0.25 µg/mL | > 64 µg/mL |  |  |  |  |  |  |  |  | 
CC[C@H](C)[C@@H](Cn1ccnc1)NC(=O)c1ccc(-c2ccc(F)cc2)cc1F | 0.125 µg/mL | 8 µg/mL | 0.125 µg/mL | 0.25 µg/mL | 4 µg/mL |  |  |  |  |  |  |  |  | 
CC[C@H](C)[C@@H](Cn1ccnc1)NC(=O)c1ccc(-c2ccccc2)c(Cl)c1 | 0.5 µg/mL | > 64 µg/mL | 0.25 µg/mL | 4 µg/mL | 4 µg/mL |  |  |  |  |  |  |  |  | 
CC[C@H](C)[C@@H](Cn1ccnc1)NC(=O)c1ccc(-c2ccccc2)cc1F | < 0.03 µg/mL | 2 µg/mL | < 0.03 µg/mL | < 0.03 µg/mL | 1 µg/mL | 1% | 14% | 2 µg/mL | 3.1% | 86.3% | 1.2% | 1.2% | 113% | 4 µg/mL
CC[C@H](C)[C@@H](Cn1ccnc1)NC(=O)c1ccc(-c2ccc(F)cc2)cc1 | 0.125 µg/mL | > 64 µg/mL | 0.125 µg/mL | 0.25 µg/mL | 1 µg/mL |  |  |  |  |  |  |  |  | 
CC[C@H](C)[C@@H](Cn1ccnc1)NC(=O)c1ccc(-c2ccccc2)cc1C | 0.25 µg/mL | > 64 µg/mL | 0.5 µg/mL | 1 µg/mL | > 64 µg/mL |  |  |  |  |  |  |  |  | 
CC(C)[C@@H](Cn1ccnc1)NC(=O)c1ccc(-c2ccc(F)cc2)cc1 | 0.25 µg/mL | 32 µg/mL | 0.25 µg/mL | 0.5 µg/mL | 1 µg/mL |  |  |  |  |  |  |  |  | 
CC(C)[C@@H](Cn1ccnc1)NC(=O)c1ccc(-c2ccccc2)cc1F | < 0.03 µg/mL | 1 µg/mL | < 0.03 µg/mL | 0.06 µg/mL | 2 µg/mL |  |  | 4 µg/mL |  |  |  |  |  | 32 µg/mL
CC[C@@H](Cn1ccnc1)NC(=O)c1ccc(-c2ccccc2)cc1 | < 0.06 µg/mL | 4 µg/mL | 0.125 µg/mL | 0.25 µg/mL | 16 µg/mL |  |  |  |  |  |  |  |  | 
CC(C)C[C@@H](Cn1ccnc1)NC(=O)c1ccc(-c2ccccc2)cc1F | < 0.03 µg/mL | 2 µg/mL | < 0.03 µg/mL | 0.06 µg/mL | 2 µg/mL |  |  | 1 µg/mL |  |  |  |  |  | 4 µg/mL
CC(C)[C@H](Cn1ccnc1)NC(=O)c1ccc(-c2ccccc2)cc1 | > 16 µg/mL | > 64 µg/mL | 8 µg/mL | > 16 µg/mL | > 64 µg/mL |  |  |  |  |  |  |  |  | 
C[C@@H](c1ncncc1F)[C@](O)(Cn1cncn1)c1ccc(F)cc1F [VORICONAZOLE] |  |  |  |  |  | 20.3% | 36.7% |  | 32% |  | 25.5% | 17.1% |  | 

Now from value to molecule, other results behind:

MIC [1] | MIC [2] | MIC [3] | MIC [4] | MIC [5] | SMILES | cytotoxicity at 24 h, 0.4 µM [6] | cytotoxicity at 24 h, 50 µM [7] | MIC [8] | cytotoxicity at 24 h, 10 µM [9] | remaining at 2 h, 100 µM [10] | cytotoxicity at 24 h, 2 µM [11] | cytotoxicity at 24 h, 0.08 µM [12] | remaining at 1 h, 100 µM [13] | MIC [14]
< 0.03 µg/mL | > 64 µg/mL | < 0.03 µg/mL | < 0.03 µg/mL | 1 µg/mL | CC(C)C[C@@H](Cn1ccnc1)NC(=O)c1ccc(-c2ccccc2)cc1 |  |  |  |  |  |  |  |  | 
< 0.03 µg/mL | > 64 µg/mL | 0.06 µg/mL | 0.06 µg/mL | 2 µg/mL | CC(C)[C@@H](Cn1ccnc1)NC(=O)c1ccc(-c2cccc(F)c2)cc1 |  |  |  |  |  |  |  |  | 
< 0.03 µg/mL | > 64 µg/mL | < 0.03 µg/mL | 0.125 µg/mL | 0.25 µg/mL | O=C(N[C@@H](Cc1ccccc1)Cn1ccnc1)c1ccc(-c2ccccc2)cc1 |  |  |  |  |  |  |  |  | 
< 0.03 µg/mL | > 64 µg/mL | < 0.03 µg/mL | 0.06 µg/mL | 4 µg/mL | CC(C)C[C@@H](Cn1ccnc1)NC(=O)c1ccc(-c2ccccc2)c(F)c1 |  |  |  |  |  |  |  |  | 
< 0.03 µg/mL | > 64 µg/mL | 0.06 µg/mL | 0.06 µg/mL | 1 µg/mL | CC[C@H](C)[C@@H](Cn1ccnc1)NC(=O)c1ccc(-c2ccccc2F)cc1 |  |  |  |  |  |  |  |  | 
< 0.03 µg/mL | > 64 µg/mL | < 0.03 µg/mL | 0.06 µg/mL | 0.5 µg/mL | O=C(N[C@@H](Cc1ccccc1)Cn1ccnc1)c1ccc(-c2ccccc2)c(F)c1 |  |  |  |  |  |  |  |  | 
< 0.03 µg/mL | > 64 µg/mL | 0.06 µg/mL | 0.06 µg/mL | 2 µg/mL | CC[C@H](C)[C@@H](Cn1ccnc1)NC(=O)c1ccc(-c2ccccc2)c(F)c1 |  |  |  |  |  |  |  |  | 
< 0.03 µg/mL | 4 µg/mL | < 0.03 µg/mL | 0.06 µg/mL | 4 µg/mL | CC[C@H](C)[C@@H](Cn1ccnc1)NC(=O)c1ccc(-c2cccc(F)c2)cc1F |  |  |  |  |  |  |  |  | 
< 0.03 µg/mL | > 64 µg/mL | < 0.03 µg/mL | < 0.03 µg/mL | 0.5 µg/mL | CC[C@H](C)[C@@H](Cn1ccnc1)NC(=O)c1ccc(-c2ccccc2)cc1 |  |  |  |  |  |  |  |  | 
< 0.03 µg/mL | 4 µg/mL | < 0.03 µg/mL | 0.06 µg/mL | 2 µg/mL | CCC[C@@H](Cn1ccnc1)NC(=O)c1ccc(-c2ccccc2)cc1 |  |  |  |  |  |  |  |  | 
< 0.03 µg/mL | > 64 µg/mL | < 0.03 µg/mL | 0.06 µg/mL | > 64 µg/mL | O=C(N[C@@H](Cc1ccccc1)Cn1ccnc1)c1ccc(-c2ccccc2)cc1F |  |  |  |  |  |  |  |  | 
< 0.03 µg/mL | > 64 µg/mL | 0.06 µg/mL | 0.06 µg/mL | 1 µg/mL | CC(C)[C@@H](Cn1ccnc1)NC(=O)c1ccc(-c2ccccc2F)cc1 |  |  |  |  |  |  |  |  | 
< 0.03 µg/mL | 8 µg/mL | < 0.03 µg/mL | 0.06 µg/mL | 1 µg/mL | CC(C)[C@@H](Cn1ccnc1)NC(=O)c1ccc(-c2ccccc2)cc1 |  |  |  |  |  |  |  |  | 
< 0.03 µg/mL | > 64 µg/mL | 0.06 µg/mL | 0.125 µg/mL | 2 µg/mL | CC[C@H](C)[C@@H](Cn1ccnc1)NC(=O)c1ccc(-c2cccc(F)c2)cc1 |  |  |  |  |  |  |  |  | 
< 0.03 µg/mL | > 64 µg/mL | 0.06 µg/mL | 0.06 µg/mL | 2 µg/mL | CC(C)[C@@H](Cn1ccnc1)NC(=O)c1ccc(-c2ccccc2)c(F)c1 |  |  |  |  |  |  |  |  | 
< 0.03 µg/mL | < 0.125 µg/mL | < 0.03 µg/mL | < 0.03 µg/mL | < 0.125 µg/mL | CCC(C)n1ncn(-c2ccc(N3CCN(c4ccc(OCC5COC(Cn6cncn6)(c6ccc(Cl)cc6Cl)O5)cc4)CC3)cc2)c1=O (stereo not drawn) [ITRACONAZOLE] |  |  |  |  |  |  |  |  | 
